Assay results reported in PMC8693751 (RSC Advances, 2021).
Entries after “also recorded” stand apart in the source; their conditions may differ. Read-outs that look alike come from different tables or passages of the source.

Tests used:
[1] = tested on: L. amazonensis promastigotes; assay: Leishmanicidal activity against promastigote forms, L. amazonensis; assay type: cell-based, Leishmania amazonensis
Outline: (§1)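 Promastigotes (L. amazonensis WHOM/00LTB0016; L. infantum MHOM/MA/67/ITMAP-263) at 1 × 10⁶ cells/mL in Schneider's medium with 10% FBS were exposed to eight test compound levels (1.5–200 μg mL−1) for 72 h at 26 °C. Untreated cells were the negative control and miltefosine the standard.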

[2] = tested on: L. infantum promastigotes; assay: Leishmanicidal activity against promastigote forms, L. infantum; assay type: cell-based, Leishmania infantum
Outline: as §1

[3] = tested on: T. cruzi amastigotes (Tulahuen strain); assay: Amastigote assay; assay type: cell-based; details: Trypanosoma cruzi, L929, read-out: Amastigote, IC50
Outline: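 Tulahuen T. cruzi expressing E. coli beta-galactosidase, grown in L-929 fibroblasts in RPMI 1640 without phenol red with 10% FBS and glutamine. Fibroblasts were seeded at 4.0 × 10³/well overnight (37 °C, 5% CO2), then given trypomastigotes at 4.0 × 10⁴/well for 2 h before the free parasites were removed. At 48 h, test compound in DMSO was added (0.625–20 μg mL−1, six levels, quadruplicate). After 7 days, 100 μM chlorophenol red β-D-galactopyranoside and 0.1% Nonidet P-40 were added overnight at 37 °C and A570 read as % growth inhibition. Benznidazole was the positive control; two independent experiments.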

LLC-MK2 cells = details: read-out: LLC-MK2, CC50, cited from earlier work
T. cruzi trypomastigotes = assay: Cell death assessment through flow cytometry; assay type: cell-based, Trypanosoma cruzi; details: for double-positive (double-stained) cells (upper right quadrant): 24 hours
Outline: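 […] trypomastigotes taken from infected L929 supernatant were seeded at 4 × 10⁵/well in RPMI-1640 with test compound (in DMSO) at three levels, 37 °C for 24 h. Benznidazole was the positive control and medium the negative control. Cells were washed in PBS, placed in binding buffer, and labelled with propidium iodide (50 μg mL−1 solution) plus Annexin-FITC for 15 min at room temperature in the dark. 20000 events were acquired, in triplicate, and analysed by ANOVA with Dunnett's test (p < 0.05).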

[4] = tested on: L. infantum promastigotes; details: cited from earlier work
[5] = tested on: L. amazonensis promastigotes; details: cited from earlier work
[6] = Leishmania amazonensis, 72 h, read-out: Promastigotes IC50L.Ama, 72 hours
[7] = Leishmania infantum, 72 h, read-out: Promastigotes IC50L.Inf, 72 hours
[8] = read-out: IC50L.inf, earlier carboxylic acids

SMILES | IC50 [1, 6] [µM] | IC50 [2, 7] [µM] | further results
CCOC(=O)CC1SC(=NN=Cc2cccc(O)c2)NC1=O (centres unmarked) [2k, Ethyl 2-(2-(3-hydroxybenzylidene)hydrazono)-4-oxothiazolidine-5-acetate] | 364 | 370 | –
CCOC(=O)CC1SC(=NN=Cc2ccc([N+](=O)[O-])cc2)NC1=O (centres unmarked) [2f, Ethyl 2-(2-(4-nitrobenzylidene)hydrazono)-4-oxothiazolidine-5-acetate] | 57.5 | 325 | –
CCOC(=O)c1csc(NN=Cc2cccc(Cl)c2)n1 [1a, Ethyl 2-(2-(3-chlorobenzylidene)hydrazinyl)thiazole-4-carboxylate] | 189 | 164 | IC50 [3]: 16.9 µM
CCOC(=O)CC1SC(=NN=Cc2ccccc2OC)NC1=O (centres unmarked) [2j, Ethyl 2-(2-(2-methoxybenzylidene)hydrazono)-4-oxothiazolidine-5-acetate] | 186 | 236 | –
COC(=O)CC1SC(=NN=Cc2ccc(Cl)cc2)NC1=O (centres unmarked) [2b, Methyl 2-(2-(4-chlorobenzylidene)hydrazono)-4-oxothiazolidine-5-acetate] | 91.4 | 33.2 | –
O=C(Cn1ccnc1[N+](=O)[O-])NCc1ccccc1 [BZD, Benznidazole, reference compound] | – | – | IC50 [3]: 5.65 µM; CC50 (LLC-MK2 cells; standard drug BZD): 615 µM; double-positive (double-stained) cells (upper right quadrant) (T. cruzi trypomastigotes; at 2 × IC50 (1f 1.66 μM; BZD 70.8 μM)): 19.56%
CCOC(=O)c1csc(NN=C(C)c2ccccc2)n1 [1g, Ethyl 2-(2-(1-phenylethylidene)hydrazinyl)thiazole-4-carboxylate] | 43 | 37.4 | IC50 [3]: 40.7 µM
CCOC(=O)c1csc(NN=Cc2ccc(OC)cc2)n1 [1c, Ethyl 2-(2-(4-methoxybenzylidene)hydrazinyl)thiazole-4-carboxylate] | 392 | 332 | IC50 [4, 8]: 85.3 µM
CCOC(=O)CC1SC(=NN=Cc2ccccc2Cl)NC1=O (centres unmarked) [2c, Ethyl 2-(2-(2-chlorobenzylidene)hydrazono)-4-oxothiazolidine-5-acetate] | 114 | 129 | –
CCCCCCCCCCCCCCCCOP(=O)([O-])OCC[N+](C)(C)C [Miltefosine, reference compound] | – | – | IC50 ([4]; read-out: Promastigotes IC50L.Inf, standard drug Miltefosine): 53.7 µM; CC50 (LLC-MK2 cells; standard drug Miltefosine): 12.3 µM; IC50 ([5]; read-out: Promastigotes IC50L.Ama, standard drug Miltefosine): 36.3 µM
CCOC(=O)CC1SC(=NN=Cc2ccccc2[N+](=O)[O-])NC1=O (centres unmarked) [2h, Ethyl 2-(2-(2-nitrobenzylidene)hydrazono)-4-oxothiazolidine-5-acetate] | 17 | 295 | –
CCOC(=O)c1csc(NN=Cc2cccc(OC)c2)n1 [1d, Ethyl 2-(2-(3-methoxybenzylidene)hydrazinyl)thiazole-4-carboxylate] | 159 | 104 | –
CCOC(=O)CC1SC(=NN=Cc2ccccc2O)NC1=O (centres unmarked) [2l, Ethyl 2-(2-(2-hydroxybenzylidene)hydrazono)-4-oxothiazolidine-5-acetate] | 84.3 | 67.3 | –
CCOC(=O)CC1SC(=NN=C2CCCc3ccccc32)NC1=O (centres unmarked) [2o, Ethyl 2-((2-(3,4-dihydronaphthalen-1(2H)-ylidene))hydrazono)-4-oxo-thiazolidin-5-acetate] | 180 | 176 | –
CCOC(=O)CC1SC(=NN=Cc2ccccc2C)NC1=O (centres unmarked) [2n, Ethyl 2-(2-(2-methylbenzylidene)hydrazono)-4-oxothiazolidine-5-acetate] | 268 | 168 | –
CCOC(=O)c1csc(NN=Cc2cccc(Br)c2)n1 [1e, Ethyl 2-(2-(3-bromobenzylidene)hydrazinyl)thiazole-4-carboxylate] | 246 | 170 | –
CCOC(=O)CC1SC(=NN=Cc2ccc(O)c(OC)c2)NC1=O (centres unmarked) [2p, Ethyl 2-(2-(4-hydroxy-3-methoxybenzylidene)hydrazono)-4-oxothiazolidine-5-acetate] | 233 | 320 | –
CCOC(=O)CC1SC(=NN=Cc2ccc(Br)cc2)NC1=O (centres unmarked) [2d, Ethyl 2-(2-(4-bromobenzylidene)hydrazono)-4-oxothiazolidine-5-acetate] | 14.6 | 14.5 | –
CCOC(=O)c1csc(NN=Cc2ccccc2Br)n1 [1f, Ethyl 2-(2-(2-bromobenzylidene)hydrazinyl)thiazole-4-carboxylate] | 23.3 | 23.5 | IC50 [3]: 56.5 µM; IC50 ([1]; read-out: Promastigotes IC50L.Ama, 72 hours): 24.3 µM; cell death mechanism of T. cruzi (T. cruzi trypomastigotes; PI / Annexin-V staining): necrosis and apoptosis; also recorded: consistent with necrosis; double-positive (double-stained) cells (upper right quadrant) (T. cruzi trypomastigotes; at 4 × IC50 (1f 3.32 μM; BZD 141.6 μM)): 17.58%
CCOC(=O)CC1SC(=NN=Cc2ccccc2)NC1=O (centres unmarked) [2a, Ethyl 2-((2-benzylidene)hydrazono)-4-oxothiazolidine-5-acetate] | 367 | 365 | –
CCOC(=O)CC1SC(=NN=Cc2cccc([N+](=O)[O-])c2)NC1=O (centres unmarked) [2g, Ethyl 2-(2-(3-nitrobenzylidene)hydrazono)-4-oxothiazolidine-5-acetate] | 309 | 329 | –
CCOC(=O)c1csc(NN=Cc2ccccc2Cl)n1 [1b, Ethyl 2-(2-(2-chlorobenzylidene)hydrazinyl)thiazole-4-carboxylate] | 27.9 | 14.4 | IC50 [4, 8]: 59.5 µM; IC50 ([5]; read-out: IC50L.ama, earlier carboxylic acids): 34.5 µM
CCOC(=O)CC1SC(=NN=Cc2ccc(OC)cc2)NC1=O (centres unmarked) [2i, Ethyl 2-(2-(4-methoxybenzylidene)hydrazono)-4-oxothiazolidine-5-acetate] | 169 | 147 | –
CCOC(=O)c1csc(NN=Cc2ccco2)n1 [1h, Ethyl 2-(2-(furan-2-ylmethylene)hydrazinyl)thiazole-4-carboxylate] | 451 | 374 | IC50 [3]: 75.4 µM
CCOC(=O)CC1SC(=NN=Cc2cccc(Br)c2)NC1=O (centres unmarked) [2e, Ethyl 2-(2-(3-bromobenzylidene)hydrazono)-4-oxothiazolidine-5-acetate] | 120 | 116 | –
CCOC(=O)CC1SC(=NN=Cc2ccc(C)cc2)NC1=O (centres unmarked) [2m, Ethyl 2-(2-(4-methylbenzylidene)hydrazono)-4-oxothiazolidine-5-acetate] | 13.3 | 18.8 | IC50 ([2]; read-out: Promastigotes IC50L.Inf, 72 hours): 18.8 µM
